Reference: ChEMBL document CHEMBL4765348, “Discovery of the first Mycobacterium tuberculosis MabA (FabG1) inhibitors through a fragment-based screening” (Eur J Med Chem, 2020)
Activity calls are given as the source filed them. The rule behind the calls is not given here.

Key:
[1] = Inhibition of Mycobacterium tuberculosis His6-tagged MabA expressed in Escherichia coli BL21 (DE3) assessed as reduction in HBCoA formation using AcAcCoA as substrate preincubated for 30 mins followed by substrate and 100 uM NADPH addition and measured after 15 mins by LC-MS/MS analysis
[2] = system: Mycobacterium tuberculosis; assay: Binding affinity to Mycobacterium tuberculosis His6-tagged MabA expressed in Escherichia coli BL21 (DE3) at 100 uM by 19FNMR analysis
[3] = system: Mycobacterium tuberculosis; assay: Antimycobacterial activity against GFP-tagged Mycobacterium tuberculosis H37Rv assessed as inhibition of microbial growth incubated for 5 days by fluorescence assay; assay type: functional; details: 120 h
How it was run: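 M. tuberculosis H37Rv expressing GFP, grown in 7H9 with 0.2% glycerol and 0.05% Tween80, diluted to OD600 0.02. Ten 3-fold dilutions from 300 μM to 15 nM, 0.3% DMSO. Incubated 5 days at 37 °C, fluorescence read at Ex/Em 485/535 nm. Two independent replicates. Rifampicin, isoniazid and ethionamide served as positive controls.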

[4] = system: Mycobacterium tuberculosis; assay: Antimycobacterial activity against Mycobacterium tuberculosis H37Ra assessed as inhibition of microbial growth incubated for 4 weeks in culture medium at pH 6.8; assay type: functional; details: 672 h
[5] = system: Mycobacterium tuberculosis; assay: (§1) Inhibition of Mycobacterium tuberculosis His6-tagged MabA expressed in Escherichia coli BL21 (DE3) assessed as reduction in HBCoA formation up to 100 uM using AcAcCoA as substrate preincubated for 10 to 30 mins followed by substrate and NADPH addition and measured after 15 mins by LC-MS/MS analysis; details: dose microM <=100, time 10-45 min
[6] = system: Mycobacterium tuberculosis; assay: as §1, with “at 1 mM” for “up to 100 uM”, “analysis relative to control” for “analysis”; details: time 10-45 min
How it was run: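 Single-point screen of His6-MabA purified by Ni2+-affinity. Compound at 1 mM was preincubated 10 or 30 min at 23 °C with 400 nM enzyme in 100 mM Hepes pH 7. Reaction ran 15 min with 50 µM AcAcCoA and 50 µM NADPH in 1% DMSO, then was stopped with 1% TFA containing 5 µM butyryl-CoA internal standard. HBCoA/BCoA was measured by LC-MS/MS MRM. % inhibition was taken relative to DMSO and 200 µM INH-NADP adduct controls.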

[7] = system: Mycobacterium tuberculosis; assay: Non-competitive inhibition of Mycobacterium tuberculosis MabA expressed in Escherichia coli BL21 (DE3) assessed as reduction in HBCoA formation using AcAcCoA as substrate preincubated for 30 mins followed by substrate and 50 to 500 uM NADPH addition and measured after 15 mins by LC-MS/MS analysis; details: time 45.0 min
How it was run: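 Dose-response MabA assay (400 nM enzyme, 50 μM AcAcCoA, 30 min preincubation at 22 °C, 15 min reaction, LC-MS/MS HBCoA/BCoA) run at NADPH 50 and 500 μM. Test compound was tested at 8 points, 3-fold from 1 mM to 0.46 μM. INH-NADP adduct was tested from 200 μM to 0.09 μM. IC50s were compared between NADPH levels.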

[8] = Lipophilicity, logD of compound in octanol and PBS buffer at pH 7.4 incubated for 2 hrs under shaking condition by LC-MS/MS analysis; assay type: physicochemical
How it was run: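 10 mM DMSO stock diluted 1:50 into 1/1 octanol/PBS pH 7.4, shaken 2 h at room temperature. Each phase was diluted in MeOH and quantified by LC-MS/MS MRM (ES−). LogD is the log of the octanol/PBS concentration ratio. Run in triplicate.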

[9] = Solubility of compound in PBS buffer at pH 7.4 incubated for 24 hrs under shaking conditions by LC-MS/MS analysis; assay type: physicochemical
How it was run: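 10 mM DMSO stock diluted 1:50 into PBS pH 7.4 or MeOH, in triplicate. Shaken 24 h at room temperature, centrifuged and filtered through 0.45 μm, then diluted in MeOH for LC-MS/MS MRM. Solubility is the PBS/MeOH signal-area ratio.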

| Compound | IC50 [1] | inhibition [6] | other results |
| --- | --- | --- | --- |
| O=C(O)c1cc(I)ccc1NC(=O)C1Cc2ccccc2C1 | 140 µM |  |  |
| O=C(Nc1ccc(I)cc1C(=O)O)c1ccc(OC(F)(F)F)cc1 | 84 µM |  | Activity [2]: Active |
| O=C(CCc1ccccc1)Nc1ccc(I)cc1C(=O)O | 295 µM |  |  |
| CO[C@H]1/C=C/O[C@@]2(C)Oc3c(C)c(O)c4c(O)c(c(/C=N/N5CCN(C)CC5)c(O)c4c3C2=O)NC(=O)/C(C)=C\C=C\[C@H](C)[C@H](O)[C@@H](C)[C@@H](O)[C@@H](C)[C@H](OC(C)=O)[C@@H]1C [RIFAMPIN] |  |  | MIC [3]: 0.004 µg/mL |
| O=C(O)c1ccccc1O [SALICYLIC ACID] |  |  | MIC [4]: 33 µg/mL |
| CC/C(C)=C1\OC(=O)[C@H](C)[C@H](O)[C@H](Cc2cccnc2)NC(=O)[C@@H](NC(=O)c2ncccc2O)[C@@H](C)OC1=O |  |  | inhibition [5]: inactive |
| O=C1Nc2ccc(Br)cc2C1=O | 72 µM |  | MIC90 [3]: > 300 µM |
| Cc1cccc(Nc2ccccc2C(=O)O)c1C [MEFENAMIC ACID] |  |  | MIC [4]: 33 µg/mL |
| CC(C)(C)OC(=O)Nc1ccc(I)cc1C(=O)O |  | 100% | MIC90 [3]: 300 µM; inhibition [7]: Active |
| NNC(=O)c1ccncc1 [ISONIAZID] |  |  | MIC [3]: 0.125 µg/mL |
| C/C=C/C=C/C(=O)Nc1c[nH]c(=O)[nH]c1=O | 65 µM |  | MIC90 [3]: > 300 µM |
| C=CCOC(=O)Nc1ccc(I)cc1C(=O)O | > 500 µM | 83% |  |
| CC(=O)Oc1ccccc1C(=O)O [ASPIRIN] |  |  | MIC [4]: 33 µg/mL |
| O=C(Nc1ccc(I)cc1C(=O)O)c1ccc(Cl)cc1 | 53 µM |  |  |
| O=C(Nc1ccc(I)cc1C(=O)O)c1ccc(Cl)nc1 | 147 µM |  |  |
| CC(C)(C)OC(=O)Nc1ccc(-c2ccccc2)cc1C(=O)O | 194 µM | 100% |  |
| O=C(O)c1ccccc1 [BENZOIC ACID] |  |  | MIC [4]: 33 µg/mL |
| O=C1NC(=S)NC(=O)C1C/C=C/c1ccccc1 | 40 µM |  | MIC90 [3]: > 300 µM |
| O=C(Nc1ccc(I)cc1C(=O)O)c1ccc(Cl)cc1Cl | 126 µM |  |  |
| Cc1ccc(C(=O)Nc2ccc(I)cc2C(=O)O)cc1 | 95 µM |  |  |
| COc1ccc(NC(=O)OC(C)(C)C)c(C(=O)O)c1 | > 1000 µM | 31% |  |
| CC(C)(C)OC(=O)Nc1ccc(F)cc1C(=O)O | 470 µM | 38% |  |
| CC(C)(C)OC(=O)Nc1ccc(Br)cc1C(=O)O | 470 µM | 95% |  |

| Compound | IC50 [1] | inhibition [6] | other results |
| --- | --- | --- | --- |
| CC(C)(C)OC(=O)Nc1cc2ccccc2cc1C(=O)O | 310 µM | 100% |  |
| O=C(Nc1ccc(I)cc1C(=O)O)c1ccc(Cl)c(C(F)(F)F)c1 | 59 µM |  | Activity [2]: Active |
| O=C(Nc1ccc(I)cc1C(=O)O)c1cccc(Cl)c1 | 70 µM |  |  |
| O=C(O)c1cc(I)ccc1NC(=O)C1CCc2ccccc2C1 (stereo unspecified) | 109 µM |  |  |
| O=C(Nc1ccc(I)cc1C(=O)O)OCc1ccccc1 | 92 µM | 100% |  |
| O=C(O)c1cc2sccc2[nH]1 | 185 µM |  | MIC90 [3]: > 300 µM |
| CC(C)(C)OC(=O)Nc1ccccc1C(=O)O | > 1000 µM | 31% |  |
| O=C(Nc1ccc(I)cc1C(=O)O)c1ccncc1 | > 400 µM |  |  |
| CC(C)COC(=O)Nc1ccc(I)cc1C(=O)O | 310 µM | 100% |  |
| O=C(Nc1ccc(I)cc1C(=O)O)c1ccccc1 | 145 µM |  |  |
| COC(=O)c1cc(I)ccc1NC(=O)OC(C)(C)C | > 1000 µM | 0% |  |
| O=C(Nc1ccc(I)cc1C(=O)O)c1ccc(Cl)c(Cl)c1 | 38 µM |  | MIC90 [3]: 300 µM; logD at 2 h [8]: 3.4; solubility thermodynamic at 24 h [9]: > 200 µM |
| O=C(O)c1cc(I)ccc1NC(=O)C1CC1 | > 500 µM |  |  |
| O=C(CCCc1ccccc1)Nc1ccc(I)cc1C(=O)O | 186 µM |  |  |
| Oc1cc(Cl)ccc1Oc1ccc(Cl)cc1Cl |  |  | inhibition [5]: inactive |
| CC(C)(C)OC(=O)Nc1ccc(Cl)cc1C(=O)O | > 500 µM | 77% |  |
| CC(C)(C)OC(=O)Nc1ccc(Oc2ccccc2)cc1C(=O)O | 243 µM | 100% |  |
| O=C(Cc1ccccc1)Nc1ccc(I)cc1C(=O)O | > 500 µM |  |  |
| CCc1cc(C(N)=S)ccn1 [ETHIONAMIDE] |  |  | MIC [3]: 2 µg/mL |
| CN(C(=O)OC(C)(C)C)c1ccc(I)cc1C(=O)O | 1000 µM | 50% |  |
| O=C(Nc1ccc(I)cc1C(=O)O)c1ccc(C(F)(F)F)cc1 | 69 µM |  | Activity [2]: Active |
| CC1(C#CC(=O)O)CC1(Cl)Cl (stereo unspecified) | 25 µM |  | MIC90 [3]: > 300 µM |
